In general, Ki refers to the dissociation constant of the complex between target and ligand, obtained from inhibition or displacement. The term Km denotes the concentration of substrate that gives half-maximal velocity. For orientation: inhibition means the relative decrease from the control value, in per cent.

Consider 36 compounds from paper PMC2668526 (Bioorganic & medicinal chemistry, 2008).

The subject of one experiment is B. germanica PHM. Nature of the experiment: B. germanica PHM inhibition. It counts as biochemical, Blatella germanica. Conditions: for RatKi,s/InsectKi,s: ratio rat PAM Ki,s to B. germanica PHM Ki,s; for Ki: read-out: Ki,s vs. B. germanica PHM, N-dansyl-Tyr-Val-Gly amidation.
In experiment [1] the target is T1, rat PAM (Rattus norvegicus, UniProt P14925).
T1 sequence (P14925 36-715 isoform P14925-2 limits assumed): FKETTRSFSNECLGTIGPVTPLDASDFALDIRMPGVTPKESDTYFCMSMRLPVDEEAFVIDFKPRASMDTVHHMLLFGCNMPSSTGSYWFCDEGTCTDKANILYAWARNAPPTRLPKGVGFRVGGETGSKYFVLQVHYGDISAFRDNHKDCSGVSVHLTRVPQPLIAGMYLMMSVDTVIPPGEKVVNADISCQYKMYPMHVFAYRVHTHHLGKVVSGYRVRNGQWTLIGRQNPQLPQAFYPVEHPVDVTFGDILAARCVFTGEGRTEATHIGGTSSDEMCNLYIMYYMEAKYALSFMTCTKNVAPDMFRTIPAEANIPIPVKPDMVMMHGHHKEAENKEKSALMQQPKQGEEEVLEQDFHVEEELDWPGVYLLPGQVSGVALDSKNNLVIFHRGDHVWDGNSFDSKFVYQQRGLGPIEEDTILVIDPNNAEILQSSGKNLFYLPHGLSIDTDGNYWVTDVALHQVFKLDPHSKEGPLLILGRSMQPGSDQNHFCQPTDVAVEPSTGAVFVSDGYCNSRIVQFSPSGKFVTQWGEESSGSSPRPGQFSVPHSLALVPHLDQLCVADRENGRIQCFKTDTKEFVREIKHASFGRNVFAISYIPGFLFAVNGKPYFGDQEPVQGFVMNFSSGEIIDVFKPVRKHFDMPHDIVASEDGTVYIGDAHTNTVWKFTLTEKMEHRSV
Kind of experiment: Bifunctional rat PAM inhibition. It counts as biochemical.

A further experiment relates to DU 145 cells. Kind of experiment: Growth of human prostate DU 145 cells. It counts as cell-based. Particulars: for antiproliferative concentration relative to Ki,s for PHM: DU 145 cells vs. in vitro Ki,s. In a few lines:
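DU 145 cells in EMEM (Earle's salts, 2 mM glutamine, 1.0 mM pyruvate, 0.1 mM amino acids, 10% FBS, penicillin/streptomycin). Grown to 80% confluency, trypsinized, seeded at 50,000 cells/well, adhered 24 h. Medium then replaced with or without test compound; 10 μM 4-HPR as positive control. Counted at 8, 24, 48, 72, 96 h: PBS wash, trypsin/EDTA detachment, Trypan blue, hemacytometer viable/non-viable count.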

Experiment [2] addresses T1, rat PAM. Nature of the experiment: Steady-state kinetics of rat bifunctional PAM substrates. Conditions: for (V/K)app / Km: O2 consumption, 5.0 mM ascorbate, pH 6.0, 37 °C; for Km: read-out: KM,app; for Rel. (V/K)app: relative to hippuric acid = 1.0; for (V/K)app as percent of the corresponding glycine substrate: D-alanine substrate vs. corresponding glycine substrate.
The subject of the next experiment is PHM. Particulars: cited from earlier work; for Km: read-out: KM,app.
The target of another experiment is PAL activity of rat PAM (Rattus norvegicus, UniProt P14925). Nature of the experiment: Inhibition of PAL activity. It counts as biochemical. Particulars: read-out: inhibition of PAL activity. In a few lines: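 Recombinant type A rat medullary thyroid carcinoma PAM (1.5–3.0 μg) started reactions at 37.0 °C. Buffer: 100 mM MES/NaOH pH 6.0, 30 mM NaCl, 1% ethanol, 0.001% Triton X-100. Substrate: 2.0 mM (R,S)-α-hydroxyhippuric acid, with 0 or 750 μM test compound. No-enzyme blank included. TFA quench at 20 min. Glyoxylate measured spectrophotometrically against a standard curve.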

Setting [3] is: Ki,s, rat PAM, absence of DMSO, competitive inhibition assumed.

“And” between values parts separate entries of the source, which are not always exact repeats. Identical values can stand only once. Like-named read-outs stand apart in the source and are kept apart here. Where a SMILES comes first, the peptide text is derived from it. The star is where a group is joined. ClAc = O=C(CCl)*; NHOH = ON* Where only a bound is given, the exact number is not on record here.

With `O=C(O)CSc1ccccc1` [compound 72, S-Phenylmercaptoacetic Acid], in the experiment on B. germanica PHM, the “RatKi,s/InsectKi,s” value came to 6.9 and the Ki was 56 ± 6 µM. This compound also returned a Ki at rat PAM [1] (setting [3]) of 380 ± 40 µM.

`CC1=C(/C=C/C(C)=C/C=C/C(C)=C/C(=O)Nc2ccc(O)cc2)C(C)(C)CCC1` [4-HPR, N-(4-hydroxyphenyl) retinamide, reference compound]: the “effect on cell growth (positive control)” value in the experiment with DU 145 cells (DU 145 cells, 10 μM, 48 hr) was “completely eliminates cell growth”.

On to `O=C(O)CNC(=O)CNC(=O)CCl` [compound 34, Chloroacetyl-Gly-Gly] (ClAc-Gly-Gly-OH), for which, on rat PAM [2], the “(V/K)app” value is on record as “(2.1± 0.1) × 10^4 M^−1 s^−1” and the Km was 420 ± 30 µM.

`CC(C)C[C@H](NC(=O)[C@@H]1CCCN1)C(=O)NCC(=O)NO` [compound 74, Pro-Leu-Gly hydroxamic acid] (H-Pro-Leu-Gly-{NHOH}) came in with a Ki on rat PAM [1] (setting [3]) of 1000 µM.

For the compound `O=C(NCC[C@H](O)C(=O)O)OCc1ccccc1` [compound 75, (S)-N-CBZ-4-amino-2-hydroxybutyric acid], the Ki on rat PAM [1] (setting [3]) worked out at 1400 µM.

With “2-Propylmercaptoacetylglycine [compound 29]”, on rat PAM [2], the “(V/K)app” value was “(8.2 ± 0.3) × 10^3 M^−1 s^−1”, the Km turned out to be 220 ± 10 µM and the “Rel. (V/K)app” value is on record as 1.3.

Turning to `O=C(O)CNC(=S)Nc1ccccc1` [compound 69, N-Phenylthiohydantoic acid], the Ki on rat PAM [1] (Ki,s, rat PAM, […] DMSO) came to 110 ± 20 µM.

In the case of `C[C@@H](NC(=O)OCc1ccccc1)C(=O)O` [compound 53, CBZ-D-alanine], the “(V/K)app as percent of the corresponding glycine substrate” value (shortened to “(V/K)app as percent”) on rat PAM [2] is recorded as 0.05–0.3%.

Take `C[C@@H](NC(=O)c1ccccc1)C(=O)O` [compound 52, Benzoyl-D-alanine]: the “(V/K)app as percent” value on rat PAM [2] was 0.05–0.3%.

As to `Cc1ccc(C(=S)SCC(=O)O)cc1` [compound 57, S-(4-Methylthiobenzoyl)thioglycolic acid], in the experiment on B. germanica PHM, the “RatKi,s/InsectKi,s” value turned out to be 0.25 and the Ki worked out at 14 ± 1 µM. Moreover, in the experiment on DU 145 cells, the “antiproliferative concentration relative to Ki,s for PHM” value is 60–300 fold. Affinity on rat PAM [1] (setting [3]) was put at a Ki of 3.5 ± 0.4 µM.

Consider “2-Pyridylmercaptoacetylglycine [compound 47]”, for which, on rat PAM [2], the “(V/K)app” value was “(8.3 ± 0.7) × 10^4 M^−1 s^−1”, the Km was 36 ± 4 µM and the “Rel. (V/K)app” value is listed as 13.

For the compound `O=C(O)CSC(=S)CCc1ccccc1` [compound 62, S-(3-Phenylthiopropionyl)thioglycolic acid], the “RatKi,s/InsectKi,s” value in the experiment with B. germanica PHM is given as 11. Also, the Ki on B. germanica PHM is 0.87 ± 0.11 µM; on rat PAM [1] (Ki,s, rat PAM, […] DMSO), 30 µM; at rat PAM [1] (setting [3]) it was 9.4 ± 0.8 µM.

Turning to `O=C(O)CSC(=S)c1ccccc1` [compound 64, S-(Thiobenzoyl)thioglycolic acid], the Ki at B. germanica PHM is 92 ± 10 µM; at rat PAM [1] (Ki,s, rat PAM, […] DMSO), 49 µM; at rat PAM [1] (setting [3]), 39 ± 5 µM.

For `N[C@@H](CCC(=O)N[C@@H](CS)C(=O)NCC(=O)O)C(=O)O` [glutathione], in the experiment with PHM, the Km was 130 µM.

On rat PAM [1], `O=C(NCP(=O)(O)O)c1cccnc1` [compound 80, (Nicotinamidomethyl)phosphonic acid] came in with a Ki greater than 75000 µM. Besides, the “inhibition of PHM (O2 consumption)” value at rat PAM [1] (28 mM compound, 200 μM N-octanoylglycine as substrate) is listed as “no inhibition”.

For `O=C(O)CNC(=O)CCCCCCCc1ccccc1` [compound 46, 8-Phenyloctanoylglycine], the “(V/K)app lower than that of 6-phenylhexanoylglycine 50” value on rat PAM [2] was ~ 2.5 fold.

On rat PAM [1] (setting [3]), `O=C(O)COC(=O)Nc1ccccc1` [compound 65, O-(Phenylcarbamoyl)glycolic acid] displayed a Ki of 54 ± 4 µM.

In turn, `CC(C#N)(CCC(=O)O)SC(=S)c1ccccc1` (stereo not drawn) [compound 58, S-(Thiobenzoyl)-4-mercapto-4-cyanopentanoic acid] showed a Ki on rat PAM [1] (setting [3]) of 5.7 ± 0.4 µM.

Regarding `O=C(O)CSC(=S)Nc1ccccc1` [compound 61, S-(Phenylthiocarbamoyl)thioglycolic acid], in the experiment on B. germanica PHM, the “RatKi,s/InsectKi,s” value was found to be 1.6. For the same compound, the Ki at B. germanica PHM amounted to 5.4 ± 0.3 µM; at rat PAM [1] (setting [3]), 8.6 ± 1.4 µM. Moreover, on PAL activity of rat PAM, the inhibition at 750 µM is roughly 40%.

Consider `O=C(O)CNC(=O)c1ccccc1O` [salicylurate], for which the Km with PHM (ref 23b) is 860 µM.

Turning to `O=C(O)CCSC(=S)Nc1ccccc1` [compound 56, S-(Phenylthiocarbamoyl)-3-mercaptopropionic acid], in the experiment with B. germanica PHM, the “RatKi,s/InsectKi,s” value came to 0.47. Also, the Ki on B. germanica PHM worked out at 5.5 ± 0.8 µM; at rat PAM [1] (setting [3]), 2.6 ± 0.7 µM.

The compound `O=C(O)CONC(=O)c1ccccc1` [compound 73, O-Benzamidoglycolic acid] registered a Ki on rat PAM [1] (setting [3]) of 1000 µM.

In the case of `NCC(=O)NNC(=O)OCc1ccccc1` [compound 78, (CBZ-hydrazido)glycine], on rat PAM [1] (setting [3]), the inhibition constant (Ki) came out at 7900 µM.

In the case of `CCOC(=O)CSC(=S)c1ccc(C)cc1` [compound 70, S-(4-Methylthiobenzoyl)thioglycolic acid ethyl ester], affinity at rat PAM [1] (setting [3]) was put at a Ki of 110 ± 10 µM.

Turning to `CC(=O)N[C@H](C)C(=O)O` [compound 51, Acetyl-D-alanine], on rat PAM [2], the “(V/K)app as percent” value is 0.05–0.3%.

`CCCCCCCCCCCC(=S)SCC(=O)O` [compound 55, S-(Thiolauroyl)thioglycolic acid] registered a Ki on rat PAM [1] (setting [3]) of 0.54 ± 0.05 µM.

For `O=C(NC(CSC(=O)c1ccccc1)C(=O)O)c1ccccc1` (stereo in doubt) [compound 68, N,S-Dibenzoyl-L-cysteine], the inhibition constant (Ki) at rat PAM [1] (setting [3]) came to 69 ± 7 µM.

For the compound 3-Indolylacetylglycine [compound 24], on rat PAM [2], the “(V/K)app” value is “(2.5 ± 0.1) × 10^3 M^−1 s^−1”.

Consider methyl ester of N-dansyl-Tyr-Val-Gly, for which the Ki on PHM (read-out: Ki,s, ref 20a) is 54 µM.

Turning to `CC(NC(=S)c1ccccc1)C(=O)O` (stereo not drawn) [compound 59, N-(Thiobenzoyl)-(D,L)-alanine], the Ki at rat PAM [1] (setting [3]) is 7.2 ± 0.9 µM.

At rat PAM [1] (setting [3]), `O=C(O)CNCc1ccccc1` [compound 79, N-Benzylglycine] displayed a Ki of 18000 µM.

On rat PAM [1] (setting [3]), `O=C(N[C@H](CO)C(=O)O)c1ccccc1` [compound 76, N-(Benzoyl)-D-serine] gave a Ki of 1500 µM.

On rat PAM [1] (setting [3]), `O=C(NO)c1ccccc1O` [compound 71, Salicylhydroxamic acid] returned a Ki of 300 ± 20 µM.

Take `CC(SC(=S)c1ccccc1)C(=O)O` (racemic) [compound 66, S-(Thiobenzoyl)-(R,S)-thiolactic acid]: on rat PAM [1] (setting [3]), the Ki came to 58 ± 9 µM.

In the case of `O=C(O)CNC(=O)CCCCCc1ccccc1` [compound 50, 6-Phenylhexanoylglycine], on rat PAM [2], the “increase of (V/K)app over hippurate 1” value is recorded as ~ 30 fold and the “ratio of (V/K)app to that of 3-(2-furyl)acryloylglycine 26” value is listed as “about 70”.

Regarding `O=C(O)CSC(=S)Cc1ccccc1` [compound 60, S-(2-Phenylthioacetyl)thioglycolic acid], the “RatKi,s/InsectKi,s” value with B. germanica PHM came to 2.1. For the same compound, the Ki is 3.6 ± 0.6 µM on B. germanica PHM; 13 µM at rat PAM [1] (Ki,s, rat PAM, […] DMSO); 7.9 ± 2.8 µM at rat PAM [1] (setting [3]). In the experiment with DU 145 cells, the “antiproliferative concentration relative to Ki,s for PHM” value is ~ 60 fold and 60–300 fold. Also, the “concentration showing significant anti-proliferative effects” value in the experiment with DU 145 cells (DU 145 cells, Fig. 2) was greater than 500 µM.
